KCNQ1 inh: blocks the human KCNQ1 potassium channel; 310,000 compounds, 1.3% hits; B-score at 10 µM; CHO-K1 KCNQ1, FluxOR thallium flux fluorescence; stronger effect = higher value; P51787;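 active = compounds whose thallium flux B-score, printed positive for inhibition, exceeds three library SD while starting fluorescence stays within three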;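 note: channel opened by potassium depolarization with thallium stimulus after 20 min compound exposure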
KCNK3 inh: human KCNK3 channel inhibition, primary screen; O14649; 340,000 compounds, 0.84% hits; AID 602410; B-score at 10 µM; CHO-KCNK3 thallium flux, FluxOR fluorescence; stronger effect = lower value;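 active = B-score under library mean minus 4 SD, starting fluorescence ratio at most library mean plus 5 SD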;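 note: more negative B-score means stronger inhibition of thallium flux through KCNK3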
Target sequence (O14649 whole entry, looked up): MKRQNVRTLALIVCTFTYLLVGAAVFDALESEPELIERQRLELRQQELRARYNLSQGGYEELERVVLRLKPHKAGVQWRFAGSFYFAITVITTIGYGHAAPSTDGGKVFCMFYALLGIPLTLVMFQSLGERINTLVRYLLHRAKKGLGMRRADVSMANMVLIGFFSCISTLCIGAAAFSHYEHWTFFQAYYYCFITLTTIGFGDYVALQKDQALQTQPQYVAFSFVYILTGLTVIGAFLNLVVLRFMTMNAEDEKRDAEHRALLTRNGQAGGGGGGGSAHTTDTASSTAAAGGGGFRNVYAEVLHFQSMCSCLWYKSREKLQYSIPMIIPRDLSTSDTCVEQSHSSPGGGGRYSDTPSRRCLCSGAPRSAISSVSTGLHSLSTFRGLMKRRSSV
Kir21 inh: inhibitors of mouse Kir2.1 inward-rectifier potassium channel; P35561; HEK293-Kir2.1, FluxOR thallium flux fluorescence; stronger effect = lower value; B-score at 10 µM; 310,000 compounds, 0.85% hits;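 active = fluorescence ratio B-score at or below minus 3 SD of library scores, with starting-brightness B-score within 2 SD, cut at about -4.2 in these data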;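 note: channel flux triggered by added potassium and thallium sulfate stimulus; B-score of peak minus minimum fluorescence over baseline after thallium stimulus; more negative B-score means stronger Kir2.1 block with less thallium influx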
hERG rescue: hERG (human) protection from proarrhythmic block. Q12809. activation (rescue from dofetilide block), less the hit threshold, % at 10 µM. CHO-hERG, FluxOR thallium flux, dofetilide IC70 present. 310,000 compounds, 0.51% hits;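 active = activation above the mean of controls blocked by dofetilide plus 5 SD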;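 note: thallium influx through hERG after potassium depolarization seen as dye fluorescence rise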
KCNQ1 pot: human KCNQ1 channel potentiation or activation; B-score at 10 µM; P51787; 310,000 compounds, 0.35% hits; CHO-K1 KCNQ1, thallium flux FluxOR fluorescence; stronger effect = higher value;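 active = fluorescence ratio B-score, a plate-corrected score, at least three library SD, with initial intensity B-score within 5 SD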
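System: CHO-K1 cells stably expressing KCNQ1 / Medium: assay buffer for compound exposure, DMSO matched across wells / Reagent: thallium- and potassium-containing depolarizing buffer / Compound: one concentration, matched DMSO / Incubation: 20 min compound pretreatment at room temperature / Measured by: kinetic FluxOR fluorescence, 10 s baseline plus 110 s post-stimulus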
KCNK9 block: inhibitors of human KCNK9 two-pore domain potassium channel; Q9NPC2; HEK293 KCNK9, FluxOR thallium flux fluorescence; stronger effect = lower value; B-score at 10 µM; 310,000 compounds, 1.2% hits;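 active = ratio B-score over 3 SD below the library mean, with starting fluorescence within 5 SD of its mean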;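 note: negative B-score means less thallium flux so channel inhibition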
An asterisk follows results filed as active; i = inactive; . = not tested or not shown. The list is not random: actives were taken first. Their share in the collection is about 3.7%.

SMILES | KCNQ1 inh | KCNK3 inh | Kir21 inh | hERG rescue | KCNQ1 pot | KCNK9 block
O=C(CCc1ccc(O)c(O)c1)N/N=C/c1ccc2c(c1)OCO2 | 6* | i | 0.46 | -16 | i | i
O=C(/C=C/c1ccc(Cl)cc1)c1cccnc1 | i | i | -7.9* | -12 | i | i
Cc1cc(C)c(C)c(S(=O)(=O)NC(C(=O)NCCc2ccco2)C(C)C)c1C (stereo unspecified) | . | i | . | . | . | .
CC1(C)CC(=O)c2c(nn(-c3ccccc3)c2-c2ccncc2)C1 | i | i | -0.22 | 7.1* | i | i
O=c1c2cc(Cl)ccc2nc(-c2ccccc2)n1O | i | i | -0.02 | 11* | 8* | i
O=C(O)CCC(=O)N1CCN(c2cccc(Cl)c2)CC1 | i | i | 0.81 | -10 | i | i
O=c1c2ccccc2sn1-c1ccccc1 | i | i | -1.4 | 6.5* | i | i
CC(C)OC(=O)/C(=C\c1cccnc1)NC(=O)c1ccccc1 | i | i | -0.15 | -5 | i | i
COc1ccc(/C=N/NC(=O)c2ccc(O)cc2O)cc1CSc1ccccn1 | i | i | -1.4 | -6 | i | i
O=C(NCC1COc2ccccc2O1)C1C2C=CC3(CN(Cc4ccccc4Cl)C(=O)C13)O2 (stereo unspecified) | i | i | -0.36 | -12 | i | i
O=C(NCCc1ccccc1)c1n[nH]c2ccccc12 | i | i | 0.67 | -17 | i | i
COc1ccc(CCN(C)C(=O)c2ccc(COc3ccccc3)o2)cc1OC | i | i | -5.8* | -11 | i | i
CCOc1cc(C(=O)Nc2ccc(C(=O)NCCN(CC)CC)cc2)ccc1OCC(=O)N1CCOCC1 | . | i | . | . | . | .
O=C(Nc1nc2ccsc2c(=O)s1)c1ccc(F)cc1 | i | i | -0.96 | -9 | i | i
O=C(O)CCCCCN1C(=O)/C(=C/c2cn(-c3ccccc3)nc2-c2cccs2)SC1=S | . | i | . | . | . | .
O=C(O)Cc1cc(I)c(Oc2ccc(O)c(I)c2)c(I)c1 | i | . | -2.5 | 9.9* | i | i
Cc1cc(C)c2c(=O)n(CC(=O)NCCCN3CCN(c4ccccc4F)CC3)sc2n1 | i | . | -5.5* | -48 | i | i
CC(=O)c1ccc(OCCCC(=O)Nc2nnc(C3CC3)s2)cc1 | . | i | . | . | . | .
CC(=O)Nc1ccc(NC2=C(Cl)C(=O)c3ccccc3C2=O)cc1 | 12* | . | 0.69 | -10 | i | i
CC(=O)Nc1ccc(NC(=O)c2cccc3c2-c2ccccc2C3=O)cc1 | i | i | 0.94 | -7 | i | i
CCC(NCc1cccnc1)c1ccc(OC)c(OC)c1 (stereo unspecified) | . | i | . | . | . | .
O=C(CN1CCCC1)Nc1c(Cl)cccc1Cl | i | i | 0.21 | -1 | i | i
N#Cc1cc([N+](=O)[O-])ccc1NC(=O)COC(=O)C1CCC(=O)N1 (stereo unspecified) | . | i | . | . | . | .
CN1CCN(C(=O)CN(c2ccccc2)S(=O)(=O)N(C)C)CC1 | i | . | 1.5 | 0 | i | i
Cc1ccsc1/C=N/NC(=O)c1nnn(-c2nonc2N)c1CSc1ccccc1 | i | i | -0.34 | -3 | i | i
SMILES | KCNQ1 inh | KCNK3 inh | Kir21 inh | hERG rescue | KCNQ1 pot | KCNK9 block
Cc1cc(N)ccc1N1CCCC1 | 7* | i | 1.1 | -8 | i | i
O=C(CSc1ccc(-c2ccc(Br)cc2)nn1)N1CCOCC1 | i | i | -0.1 | 5.0* | i | i
COc1ccc(Cl)cc1C(=O)NNC(=O)C1CCCO1 (stereo unspecified) | . | i | . | . | . | .
CCOC(=O)Cn1c(=O)c(F)cn(Cc2ccc(OC)c([N+](=O)[O-])c2)c1=O | i | i | 0.67 | -3 | i | i
CN(NC(=O)c1ccccc1Cl)c1ncc(C(F)(F)F)cc1Cl | i | i | -0.68 | -9 | i | i
CC(=O)c1cccc(CN(C)CC2CCCN(CCc3ccccc3C)C2)c1 (stereo unspecified) | i | i | -6.5* | -1 | i | i
CCOc1ccccc1NC(=O)CSc1nnc(-c2ccco2)n1Cc1ccco1 | i | i | -4 | -4 | i | i
Cc1cccc(/C=C2/Sc3ccc(C(=O)NCCN4CCCC4)cc3NC2=O)c1 | 6* | i | -2.8 | -32 | i | i
C=CCN1C=CC(=CC=C(C#N)C#N)C=C1 | 7* | i | -3.1 | -11 | i | i
O=C(CN1CCCCCC1)Nc1ccc(Oc2ccccc2)cc1 | i | i | -2 | 18* | 19* | i
C(#CCN1CCC(Cc2ccccc2)CC1)COCCOCc1ccccc1 | i | i | -5* | -14 | i | i
CC(C)c1ccc(-c2csc3ncnc(N4CCN(C)CC4)c23)cc1 | i | i | -1.1 | -7 | i | i
CC12CCC3c4cc(CN5CCOCC5)c(O)cc4CCC3C1CCC2=O (stereo unspecified) | . | i | . | . | . | .
CCCCn1nc(C(=O)Nc2ccc3c(c2)OCO3)c2ccccc2c1=O | . | -10* | . | . | . | .
CCN(CC)c1ncnc2c1cnn2Cc1ccc(C)cc1 | i | i | -0.16 | -8 | i | i
C=CCn1c(SCC(=O)O)nc2sc(CC)cc2c1=O | i | i | 0.41 | -5 | i | i
COc1ccc(NC2CCCN(C(=O)c3ccc(CSC)o3)C2)cc1OC (stereo unspecified) | i | i | -0.3 | -6 | i | i
O=C(CSc1ccc(-c2ccncc2)nn1)N1CCCCC1 | i | i | 1.2 | -5 | i | i
Cc1cc(C)nc(N2CCCC(C(=O)NCc3ccccc3)C2)n1 (stereo unspecified) | i | i | -2.1 | 5.2* | i | i
O=C(Nc1cccc(NC(=O)c2ccco2)c1)c1ccccc1 | i | i | 0.22 | -10 | i | -7.6*
Cc1oc(C)c2c(=O)ccc3c(c12)OC(N)=C(C#N)C3c1ccc(F)cc1 (stereo unspecified) | 8* | i | -0.01 | -6 | i | i
CCOC(=O)[C@H]1[C@H]2COc3ccc(Cl)cc3[C@@H]2N2C(=O)CN(CC3CCCO3)C(=O)[C@@]12C (stereo partly specified) | . | i | . | . | . | .
O=C(NC(=S)N(CC1CCC1)CC1CCCO1)c1cccc([N+](=O)[O-])c1 (stereo unspecified) | i | i | 0.37 | 7.9* | 16* | i
COc1ccc2cc(CCNS(=O)(=O)c3c(C)cc(C)cc3C)c(=O)[nH]c2c1 | i | i | -2.4 | -6 | i | i
CCOC(=O)c1ccc(/C=C2/C=C(c3ccccc3)N(c3ccc(Cl)c(C(=O)O)c3)C2=O)cc1 | 11* | i | -6.6 | -24 | i | i

Compound activity as filed in PubChem BioAssay.
